Publication PMC11621838 (Proceedings of the National Academy of Sciences of the …, 2024)

Columns and labels:
[1] = target: T1, TAS2R5 (Homo sapiens, UniProt Q9NYW4); format: cell-based
T1 sequence (Q9NYW4 1-299): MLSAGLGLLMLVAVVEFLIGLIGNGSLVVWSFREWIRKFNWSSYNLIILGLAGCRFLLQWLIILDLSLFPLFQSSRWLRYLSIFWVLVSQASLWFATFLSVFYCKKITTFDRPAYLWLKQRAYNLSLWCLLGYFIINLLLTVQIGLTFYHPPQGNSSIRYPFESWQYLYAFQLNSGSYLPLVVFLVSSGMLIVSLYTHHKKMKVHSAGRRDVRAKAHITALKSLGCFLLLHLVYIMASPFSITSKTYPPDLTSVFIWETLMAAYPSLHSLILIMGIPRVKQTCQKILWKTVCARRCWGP

[2] = target: T1, TAS2R5; experiment: FLOWER microtoroid optical resonator receptor-ligand affinity measurement; format: binding
In short: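 Microtoroid coated with DOPC vesicles (0.5 mg/mL, 1.5 h, 3–4 °C). HEK-293-expressed TAS2R5 was extracted with CellLyticM (1:3) and spun 12,500 rcf, 60 min, 4 °C. The supernatant, diluted 1:6 in DPBS pH 7.4, was incubated with the toroid for 1.5 h. Graded agonist concentrations were perfused with 5-min buffer rinses. Peak wavelength shift per concentration was fit to a Hill binding equation (Bmax, nonspecific, background terms) for KD.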

- EC50 ([1]; EC50, D9 cells, Fluo-4, [Ca2+]i, mean ± SE of 7 to 10 experiments): 23.1 ± 3.99 µM
- EC50, fold lower than that of T5-14 ([1]; [Ca2+]i in D9 cells): 3 fold
- potency class of the agonist ([1]; cellular assays): moderate-potency
- S.T. (log-transformed signal transduction coefficient) ([1]; log(EMax/EC50), EC50 in Molar): 6.5
- Kd [2]: 13 ± 3.5 µM
SMILES: c1cnc2c(c1)ccc1cccnc12 [T5-1, 1,10-phenanthroline]
